# In the library only some 2.4% were active in any assay of this set; here they are far more common.
# NTR1 ag – agonists of human neurotensin receptor NTR1; P30989; NTR1-U2OS beta-arrestin-GFP spot imaging, agonist mode; activation, % at 20 µM; 0.17% of 330,000 active;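 active = activation at or above 40% of the spot to cytoplasm intensity ratio, with at least 20 cells analyzed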;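 also: 0% = DMSO without peptide and 100% = 100 nM NTR1 peptide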
# TbMetRS inhib – blocks T. brucei methionyl-tRNA synthetase activity. purified T. brucei MetRS, ATP depletion, Kinase-Glo luminescence. inhibition, % at 11.9 µM. 0.4% of 360,000 active. AID 624268;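 active = inhibition above a per-plate cutoff of the control wells' mean inhibition plus 3 SD, cut at about 5.5% in these data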;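 also: 0% = DMSO wells median and 100% = median of wells with control inhibitor compound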
#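 Assay system: T. brucei methionyl-tRNA synthetase, purified | Medium: HEPES buffer with MgCl2, KCl, DTT, spermine, BSA, pyrophosphatase | Compound: 11.9 µM single point | Incubation: 15 min enzyme-compound preincubation, 2 h reaction, 10 min detection, 25 °C | Measured by: Kinase-Glo luciferase luminescence reporting remaining unconsumed ATP | Measure: % inhibition normalized to control-well medians | Replication: Singlicate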
# H9c2 TAG inh – triacylglycerol accumulation inhibition. H9c2 cells, Nile Red lipid (TAG) fluorescence; cells loaded with 200 µM oleic acid. 0.66% of 230,000 active. AID 651582. inhibition, % at 12.5 µM;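 active = pattern-corrected inhibition of lipid staining of at least 50% with the nuclear-stain viability signal not falling by more than 50%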;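 also: 0% = DMSO wells and 100% = triacsin C control wells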
# MC4R barr agon – human MC4R agonism via beta-arrestin; P32245; 0.98% of 360,000 active; activation, % at 8.9 µM; U2OS MC4R beta-arrestin complementation, luminescence; percent of melanotan II response, DMSO zero; AID 540308;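 active = activation above a per-plate cutoff, the mean activation of sample wells on that plate plus 3 SD, cut at about 8% in these data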
# Target sequence (P32245 whole entry, looked up): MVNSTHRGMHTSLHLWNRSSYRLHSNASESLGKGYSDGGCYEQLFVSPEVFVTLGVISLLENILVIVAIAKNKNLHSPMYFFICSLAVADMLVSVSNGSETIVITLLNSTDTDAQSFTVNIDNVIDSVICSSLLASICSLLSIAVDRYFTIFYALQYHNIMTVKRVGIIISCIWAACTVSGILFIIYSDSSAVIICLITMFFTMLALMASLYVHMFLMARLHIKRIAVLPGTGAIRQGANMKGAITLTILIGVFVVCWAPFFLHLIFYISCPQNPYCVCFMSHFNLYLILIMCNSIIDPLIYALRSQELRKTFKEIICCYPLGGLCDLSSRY
# MC4R antag cAMP – antagonists of human melanocortin 4 receptor (MC4R). P32245. MC4R-expressing cells, MTII-stimulated cAMP, LANCE TR-FRET. inhibition, % at 6.5 µM. 0.48% of 360,000 active. AID 540295;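 active = inhibition above its plate's cutoff, the mean of tested wells on that plate plus 3 SD, cut at about 29% in these data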;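 also: 0% = Melanotan II alone and 100% = Melanotan II plus saturating MCL0020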
#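 System: U2OS-MC4R stable cell line; Technique: Eu-cAMP/anti-cAMP TR-FRET, emission 671 nm; Repeats: single well per compound; Also added: Melanotan II; Dosing: one concentration, 6.5 µM nominal; Schedule: 30-min compound, 1-h challenge, 1-h detection, room temperature.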
# aDG glyco up – increases alpha dystroglycan glycosylation. AID 624168. activation, % at 10 µM. Pro5-aDG cells, alpha-DG glycosylation AlphaScreen (IIH6); 0% Pro5, 100% B10-LARGE cell signal. 0.22% of 360,000 active;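 active = activation of at least 8% versus controls, or a plate z-score of at least 8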;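 also: Pro5 are CHO cells carrying HIG-tagged alpha-DG that lacks glycosylation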
# MC4R barr conf – human MC4R beta-arrestin agonism confirmation | shares compounds with MC4R barr agon | U2OS MC4R beta-arrestin recruitment, luminescence; scaled DMSO 0%, Melanotan II 100% | activation, % at 8.9 µM | 31% of 2,400 active | AID 602192;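 active = mean activation across replicates above the hit cutoff set in the earlier primary screen, cut at about 8% in these data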
# MOR DOR agonist – activates mu-delta opioid heterodimer, MC4R agonist counter-screen. shares compounds with MC4R barr agon. U2OS PathHunter beta-arrestin, beta-gal luminescence; percent of deltorphin B response, DMSO zero. activation, % at 9.2 µM. 5.8% of 2,400 active. AID 602194;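 active = mean activation across replicates exceeds the hit threshold derived in the earlier primary screen, cut at about 18% in these data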;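 also: 100% = deltorphin B at 0.9 µM final and 0% = DMSO alone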
# Starred values were filed as active, the others as inactive; x = no result given.
SMILES,NTR1 ag,TbMetRS inhib,H9c2 TAG inh,MC4R barr agon,MC4R antag cAMP,aDG glyco up,MC4R barr conf,MOR DOR agonist
O=C(CCCN1CCOCC1)c1ccc2c(c1)OCCO2,-0.7,-0.1,x,-1.4,-2.6,0.2,x,x
COc1ccc(OC)c(N2C(=O)c3ccccc3C2c2nnnn2-c2ccc3c(c2)OCCO3)c1 (centres undefined),x,-0.8,x,x,x,-0.3,x,x
O=C([C@H]1O[C@@H](n2ccc(=O)[nH]c2=O)[C@H](O)[C@@H]1O)N(CCC1=CCCCC1)CC1CC1,x,0.2,x,x,x,-0.3,x,x
CCCCCCCCCCn1c2c(c(=N)c3c1CCC3)CCC2,42.1*,0.0,-19.9,17.4*,-10.3,0.7,10.9*,19.3*
CCOc1cc(C(=O)NC(C)CCc2ccccc2)cc(OCC)c1OCC (centres undefined),-0.2,-0.3,x,14.1*,8.8,0.2,3.7,8.1
Cc1ccc(-c2csc3nc(-c4ccncc4)[nH]c(=O)c23)cc1,4.3,0.1,-23.9,4.7,10.6,0.8,x,x
COc1ccc(C(=O)NC(=S)Nc2ccc3c4c(cccc24)CC3)cc1OC,7.8,-1.8,x,12.9*,-4.5,0.5,7.5,2.4
CC(=O)C1CCC2C3C=CC4=CC(=O)CCC4(C)C3CCC12C (centres undefined),x,-1.0,-3.7,0.0,-1.8,0.0,x,x
CCC(=O)Nc1ccc(S(=O)(=O)NC[C@H]2O[C@@H](n3cnc4c(=O)[nH]c(N)nc43)[C@H](O)[C@@H]2O)cc1,x,-1.0,x,x,x,-0.1,x,x
CCC(=O)N1CCCC1(C)C(=O)NCc1ccc(SC)cc1 (centres undefined),x,-0.2,4.2,-3.0,3.5,0.0,x,x
Cn1c(=O)c2cc(NC(=S)NC3CCCCC3)ccc2n1Cc1ccc(Cl)cc1,x,0.3,-9.4,-0.6,4.8,0.2,x,x
CC(C)C[C@H]1CNC(=O)C(=O)N1C[C@H]1CCCN1C[C@H](CC(C)C)N1C[C@H](CC(C)C)N(CCc2ccccc2)C(=O)C1=O,x,-1.1,x,x,x,0.1,x,x
COCC(=O)N[C@H]1CC[C@@H](CC(=O)OC)O[C@@H]1CO,x,-1.1,x,x,x,0.5,x,x
COc1cc(NC(=O)c2cccs2)c(OC)cc1NC(=O)CCC(=O)Nc1ccc(C)cc1,4.3,-0.4,x,12.8*,12.3,-0.1,2.8,0.7
CC1=C(C(=O)N(C(C)C)C(C)C)CC(CC(=O)NCc2ccco2)C(=O)N1Cc1ccc(C(C)(C)C)cc1 (centres undefined),x,-0.9,x,x,x,-0.2,x,x
C=CCOc1ccc(/C=C/C(=O)OCc2csc(CC(=O)Nc3ccccc3C)n2)cc1,5.8,-0.1,23.0,15.5*,3.2,0.0,8.7*,15.5
COc1cccc(/C=C2\SC(=S)N(CCC(=O)NCCc3ccc(O)cc3)C2=O)c1,12.3,0.6,x,35.2*,14.6,0.2,-2.6,2.8
CC1CCCN(C(=O)COC(=O)C2CCN(S(=O)(=O)c3ccc(Cl)c(C(F)(F)F)c3)CC2)C1 (centres undefined),-0.1,-0.3,-4.9,56.4*,-4.3,0.0,2.2,2.3
COCCOc1ccc(C(F)(F)F)cc1NC(=O)c1ccc(C)cc1,0.4,-1.3,x,14.6*,-1.7,0.3,1.1,6.3
Cc1onc(-c2ccccc2Cl)c1C(=O)N1CCN(C=O)CC1,2.8,0.5,9.9,-3.9,14.5,0.1,x,x
CCOc1ccccc1Nc1nc2ccccc2[nH]1,-1.3,1.9,26.3,3.3,-2.7,0.0,x,x
CCCCNC(=O)C1c2ccccc2OCC(=O)N1C1CC1 (centres undefined),x,-0.2,x,x,x,0.2,x,x
COc1ccccc1-c1cc(NC(C)=O)c2ncc(-c3cccc(C(F)(F)F)c3)n2c1,x,-0.1,2.6,24.6*,9.9,0.0,21.9*,3.7
CC(C)COc1ccc(S(=O)(=O)NNC(=O)c2cc3ccccc3o2)cc1,6.6,-0.3,x,11.3*,14.0,0.1,11.6*,10.4
O=C(CCCn1c(SCC(=O)c2ccc(Cl)cc2)nc2ccccc2c1=O)NCc1ccco1,7.8,-0.8,-4.1,18.8*,9.9,0.5,1.3,29.4*
